Data reported in ChEMBL document CHEMBL1137758, “Biphenyl C-cyclopropylalkylamides: New scaffolds for targeting estrogen receptor beta” (Bioorg Med Chem Lett, 2009).
Calls of active or inactive are those of the source. The rule behind the calls is not given here.

Legend:
MDA-MB-231 [1] = assay: Growth inhibition of estrogen receptor deficient human MDA-MB-231 cells at 3.2 nM to 50 uM after 72 hrs by MTS assay; assay type: functional, cell-based
Outline: (§1)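 Cells were plated at 1×10^3 cells/well in phenol red-free RPMI-1640 with 10% FBS and left to adhere 72 h. Agents were given over 3.2 nM to 50 µM for 72 h. Cell density was read by MTS dye reduction, A490 with A630 background subtracted.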

MCF7 [2] = assay: Cytotoxicity against estradiol-stimulated human MCF7 cells expressing ERalpha and ERbeta at 25 uM after 6 days by MTS assay; assay type: functional, cell-based
Outline: (§2)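 MCF-7 cells (an earlier passage expressing ERα and ERβ, or the later-passage ATCC variant expressing only ERα) were seeded at 4×10^3 cells/well in phenol red-free RPMI-1640 with 10% charcoal-dextran stripped FBS and left to adhere overnight. […] MTS/PMS read-out was A490 minus A630 after 2 h. Day-0 cells were set to 0% growth and E2-stimulated day-6 growth to 100%.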

MCF7 [3] = assay: cells; details: Homo sapiens, MCF7, 144 h
MCF7 [4] = assay: Cytotoxicity against estradiol-stimulated human MCF7 cells expressing ERalpha at 25 uM after 6 days by MTS assay; assay type: functional, cell-based; outline: as §2
Estrogen receptor beta [5] = target: T1, Estrogen receptor beta (Homo sapiens, UniProt Q92731); assay: Displacement of fluorescein-labeled estradiol from human recombinant ERbeta by fluorescence polarization assay
Outline: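 ER (15 nM) was incubated with Fluormone ES2 (1 nM) and serially diluted compound in DMSO (1% v/v) in duplicate. Polarization was read after 2 h (ex 485/em 530 nm). […] Values are means of three experiments.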

Estrogen receptor = target: T2, Estrogen receptor (Homo sapiens, UniProt P03372); assay: Displacement of fluorescein-labeled estradiol from human recombinant ERalpha by fluorescence polarization assay
T2 sequence (P03372 whole entry): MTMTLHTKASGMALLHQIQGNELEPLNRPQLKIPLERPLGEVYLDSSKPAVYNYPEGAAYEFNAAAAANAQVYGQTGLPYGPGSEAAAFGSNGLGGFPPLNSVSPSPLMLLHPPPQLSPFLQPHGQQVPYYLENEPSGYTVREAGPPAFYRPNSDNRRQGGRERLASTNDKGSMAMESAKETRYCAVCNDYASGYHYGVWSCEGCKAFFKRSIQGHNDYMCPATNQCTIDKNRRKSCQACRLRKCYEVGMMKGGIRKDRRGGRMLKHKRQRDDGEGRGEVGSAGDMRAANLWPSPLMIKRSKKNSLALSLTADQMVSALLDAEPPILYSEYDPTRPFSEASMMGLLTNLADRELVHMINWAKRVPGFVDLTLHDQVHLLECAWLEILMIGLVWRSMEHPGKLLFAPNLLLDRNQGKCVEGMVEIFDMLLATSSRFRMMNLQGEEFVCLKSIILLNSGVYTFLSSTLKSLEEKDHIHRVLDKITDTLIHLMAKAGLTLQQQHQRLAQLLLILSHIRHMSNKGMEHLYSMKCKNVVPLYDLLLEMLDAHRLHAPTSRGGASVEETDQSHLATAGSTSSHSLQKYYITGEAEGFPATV

MDA-MB-231 [6] = assay: Cytotoxicity against estrogen receptor deficient human MDA-MB-231 cells at 25 uM after 72 hrs by MTS assay; assay type: functional, cell-based; outline: as §1
[7] = Selectivity for ERalpha over ERbeta
MCF7 [8] = assay: cells; details: Homo sapiens, MCF7, 144 h; remark: listed apart in the source
[9] = target: T3, Estrogen receptor (Homo sapiens) (UniProt P03372); assay: Displacement of fluorescein-labeled estradiol from human recombinant ERalpha at 1 uM by fluorescence polarization assay
T3 sequence (whole entry): T2 sequence (P03372 whole entry)

[10] = target: T3, Estrogen receptor (Homo sapiens); assay: Displacement of fluorescein-labeled estradiol from human recombinant ERalpha at 0.2 uM by fluorescence polarization assay
Estrogen receptor beta [11] = target: T1, Estrogen receptor beta; assay: Displacement of fluorescein-labeled estradiol from human recombinant ERbeta at 1 uM by fluorescence polarization assay
Estrogen receptor beta [12] = target: T1, Estrogen receptor beta; assay: Displacement of fluorescein-labeled estradiol from human recombinant ERbeta at 5 uM by fluorescence polarization assay
Estrogen receptor beta [13] = target: T1, Estrogen receptor beta; assay: Displacement of fluorescein-labeled estradiol from human recombinant ERbeta at 0.2 uM by fluorescence polarization assay
[14] = target: T3, Estrogen receptor (Homo sapiens); assay: Displacement of fluorescein-labeled estradiol from human recombinant ERalpha at 5 uM by fluorescence polarization assay
[15] = Selectivity for ERbeta over ERalpha

T1 sequence (Q92731 whole entry): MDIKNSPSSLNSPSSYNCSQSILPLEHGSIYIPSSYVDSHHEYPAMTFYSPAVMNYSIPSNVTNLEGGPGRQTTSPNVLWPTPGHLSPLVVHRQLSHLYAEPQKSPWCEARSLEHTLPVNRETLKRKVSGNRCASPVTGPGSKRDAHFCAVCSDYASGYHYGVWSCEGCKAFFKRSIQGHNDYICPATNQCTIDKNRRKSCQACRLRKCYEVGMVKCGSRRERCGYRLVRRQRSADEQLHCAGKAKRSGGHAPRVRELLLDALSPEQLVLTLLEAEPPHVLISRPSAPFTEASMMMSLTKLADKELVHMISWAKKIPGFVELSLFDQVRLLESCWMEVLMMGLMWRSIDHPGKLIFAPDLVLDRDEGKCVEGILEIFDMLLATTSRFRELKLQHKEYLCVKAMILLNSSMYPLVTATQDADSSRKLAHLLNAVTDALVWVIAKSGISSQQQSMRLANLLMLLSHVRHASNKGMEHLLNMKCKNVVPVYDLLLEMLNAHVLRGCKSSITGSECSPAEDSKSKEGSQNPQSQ

Compound	Activity [9]	Activity [10]	Activity (Estrogen receptor beta [11])	Activity (Estrogen receptor beta [12])	Activity (Estrogen receptor beta [13])	Activity [14]	further results
CCCC[C@@H]1C[C@H]1[C@@H](NC(=O)c1ccccc1)c1ccc(-c2ccc(O)cc2)cc1F (relative stereo)	–	–	–	–	–	–	growth inhibition (GI) (MDA-MB-231 [1]): inactive; Activity (MCF7 [2]): Active; GI50 (MCF7 [3]): 4.1 µM; Activity (MCF7 [4]): Active; IC50 (Estrogen receptor beta [5]): 2.05 µM; IC50 (Estrogen receptor; read-out: IC50): > 100 µM; Activity (MDA-MB-231 [6]): Active
CCCc1c(-c2ccc(O)cc2)nn(-c2ccc(O)cc2)c1-c1ccc(O)cc1	–	–	–	–	–	–	fold change (FC) [7]: 410
CCCC[C@@H]1C[C@H]1[C@@H](N)c1ccc(-c2ccc(O)cc2)cc1F.Cl (relative stereo)	–	–	–	–	–	–	growth inhibition (GI) (MDA-MB-231 [1]): inactive; Activity (MCF7 [2]): Active; GI50 (MCF7 [3]): 1.2 µM; Activity (MCF7 [4]): Active; IC50 (Estrogen receptor beta [5]): 15 µM; GI50 (MCF7 [8]): 51.7 µM; IC50 (Estrogen receptor): Not Active; Activity (MDA-MB-231 [6]): Active
C=C(CCCC)[C@@H](NC(=O)c1ccco1)c1ccccc1	29%	-111%	-2%	6%	-3%	41%	–
CCC[C@@H]1C[C@@]1(CCC)[C@@H](NS(=O)(=O)c1cccc2cccnc12)c1ccc(-c2ccccc2)cc1	70%	58%	17%	29%	15%	88%	–
C=C(CCC)[C@@H](NC(=O)c1ccccc1Cl)c1ccccc1	68%	68%	7%	7%	11%	73%	–
CCC/C=C(\CCC)[C@@H](NS(=O)(=O)c1ccc(C(F)(F)F)cc1)c1ccccc1	74%	47%	10%	30%	-1%	90%	–
CCCC[C@@H]1C[C@H]1[C@@H](NC(=O)Cc1ccccc1)c1ccc(-c2ccccc2)cc1	33%	47%	8%	14%	2%	28%	–
CCC/C=C(\CCC)[C@@H](NS(=O)(=O)c1ccccc1Cl)c1ccc(C(=O)OC)cc1	92%	61%	32%	40%	15%	98%	–
O/N=C/c1ccc(-c2ccc(O)cc2)cc1F	–	–	–	–	–	–	fold change (FC) [15]: 11; IC50 (Estrogen receptor beta [5]): 0.0323 µM; IC50 (Estrogen receptor; read-out: IC50): 0.795 µM
CCC/C=C(\CCC)[C@@H](NS(=O)(=O)c1cccs1)c1ccc(C(=O)OC)cc1	33%	39%	8%	32%	5%	92%	–
CCC/C=C(\CCC)[C@@H](NS(=O)(=O)c1ccc(-c2ccccc2)cc1)c1ccc(C(=O)OC)cc1	47%	-69%	12%	16%	6%	54%	–
CCC/C=C(\CCC)[C@@H](NC(=O)c1ccc(C(F)(F)F)cc1)c1ccc(C(F)(F)F)cc1	32%	-7%	5%	5%	10%	61%	–
CCC/C=C(\CCC)[C@@H](NC(=O)c1ccco1)c1ccc(C(=O)OC)cc1	58%	36%	-4%	15%	-4%	76%	–
C=C(CCCC)[C@@H](NC(=O)c1ccccc1)c1ccccc1	70%	58%	3%	9%	2%	67%	–
CCC/C=C(\CCC)[C@@H](NS(=O)(=O)c1cccc2cccnc12)c1ccc(-c2ccccc2)cc1	28%	56%	11%	13%	14%	67%	–
CCC/C=C(\CCC)[C@@H](NS(C)(=O)=O)c1ccccc1	39%	48%	-4%	17%	-3%	56%	–
CCC/C=C(\CCC)[C@@H](NC(=O)c1ccc(C(F)(F)F)cc1)c1ccccc1	59%	47%	11%	16%	10%	68%	–
CCCC[C@@H]1C[C@H]1C(NC(=O)c1cccs1)c1ccc(C(F)(F)F)cc1 (single isomer, unassigned)	58%	50%	14%	13%	8%	79%	–
CCCCCC/C=C(\C)[C@@H](NC(=O)c1cccnc1)c1ccc(-c2ccccc2)cc1	44%	32%	-4%	6%	-8%	48%	–
CCCC[C@@H]1C[C@H]1[C@@H](NC(=O)C(C)(C)C)c1ccc(C(F)(F)F)cc1	39%	40%	-4%	7%	-2%	56%	–
CCC[C@@H]1C[C@@]1(CCC)[C@@H](NP(=O)(c1ccccc1)c1ccccc1)c1ccc(Cl)cc1	30%	5%	-1%	-5%	2%	-44%	–
CCCC[C@@H]1C[C@H]1[C@@H](NC(=O)c1ccccc1)c1ccc(C(=O)OC)cc1	54%	54%	-2%	6%	-3%	75%	–
CCCC[C@@H]1C[C@H]1[C@@H](NC(=O)c1ccc(C(F)(F)F)cc1)c1ccc(C(=O)OC)cc1	45%	20%	1%	15%	-2%	45%	–
Cc1cc(-c2ccc(O)c(F)c2)ccc1/C=N/O	–	–	–	–	–	–	fold change (FC) [15]: 43
O=C(c1ccc(OCCN2CCCCC2)cc1)c1c(-c2ccc(O)cc2)sc2cc(O)ccc12	–	–	–	–	–	–	growth inhibition (GI) (MDA-MB-231 [1]): inactive; Activity (MCF7 [2]): Active; Activity (MCF7 [4]): Active; Activity (MDA-MB-231 [6]): Active
